The text below walks through data of ChEMBL document CHEMBL4033721, “Design, synthesis and evaluation of indole-2-carboxamides with pan anti-mycobacterial activity” (Bioorg Med Chem, 2017).

Values after ≈ are worked out from the molar mass of the structure shown.

One assay has as its system Mycobacterium avium-intracellulare. Briefly: Antimycobacterial activity against Mycobacterium avium-intracellulare isolate 1956 after 8 days by resazurin microtiter based colorimetric assay. The assay is classed as functional. Conditions: isolate 1956, 192 h. In outline:
(§1)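 Resazurin microtiter plate MIC, read by visual scan for growth, in Mueller Hinton II broth. Strains include clinical isolates of M. abscessus complex, M. chelonae, M. avium, M. intracellulare, M. xenopi, P. aeruginosa PAO-1 and S. aureus ATCC 25923.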
In general terms: Alamar Blue is a resazurin reagent that responds to reducing activity.
With `O=C(NCC12CC3CC(CC(C3)C1)C2)c1cc2ccccc2[nH]1`, the minimal inhibitory concentration (MIC) (as a rule, the lowest concentration that inhibits growth of the organism) was > 32 µg/mL.

On to `Cc1cc(C)c2cc(C(=O)NCC34CC5CC(CC(C5)C3)C4)[nH]c2c1`, for which the MIC was > 32 µg/mL.

`O=C(NC1CCCCCCC1)c1cc2ccccc2[nH]1`: the minimum inhibitory concentration (MIC) was > 32 µg/mL.

Regarding `Cc1cc(C)c2cc(C(=O)N[C@H]3CC[C@H](C)CC3)[nH]c2c1`, the MIC was > 32 µg/mL.

For the molecule `CCC12CC3CC(C1)CC(NC(=O)c1cc4c(C)cc(C)cc4[nH]1)(C3)C2`, the MIC is > 32 µg/mL.

The next assay concerns Mycobacterium tuberculosis. Kind of assay: Antimycobacterial activity against Mycobacterium tuberculosis H37Rv MC2-6206 after 8 days by resazurin microtiter based colorimetric assay. The assay is classed as functional. The conditions noted are these: H37Rv MC2-6206, 192 h. In outline: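 MIC was measured by resazurin microtiter colorimetric assay with visual growth scoring. Medium was 7H9-ADC–0.05% tyloxapol with 0.2% casaminoacids, 48 µg/ml pantothenate and 50 µg/ml L-leucine.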
Take `O=C(NCC12CC3CC(CC(C3)C1)C2)c1cc2ccccc2[nH]1`: the MIC was > 5 µg/mL.

For the molecule `Cc1cc(C)c2cc(C(=O)NCC34CC5CC(CC(C5)C3)C4)[nH]c2c1`, the minimum inhibitory concentration (MIC) amounted to 0.16 µg/mL (≈ 0.476 µM).

Regarding `O=C(NC1CCCCCCC1)c1cc2ccccc2[nH]1`, the MIC is 0.39 µg/mL (≈ 1.44 µM).

`Cc1cc(C)c2cc(C(=O)N[C@H]3CC[C@H](C)CC3)[nH]c2c1`: the minimum inhibitory concentration (MIC) is 0.31 µg/mL (≈ 1.09 µM).

Take `CCC12CC3CC(C1)CC(NC(=O)c1cc4c(C)cc(C)cc4[nH]1)(C3)C2`: the MIC came out at 0.039 µg/mL (≈ 0.111 µM).

System in another assay: not listed separately
Kind of assay: Antimycobacterial activity against Mycobacterium bolletii ATCC 14472 after 8 days by resazurin microtiter based colorimetric assay. The assay is classed as functional. Conditions: Mycobacteroides abscessus, ATCC 14472, 192 h. In outline: as §1
On to `O=C(NCC12CC3CC(CC(C3)C1)C2)c1cc2ccccc2[nH]1`, for which inhibition of growth (MIC) required 2 µg/mL (≈ 6.48 µM).

On to `Cc1cc(C)c2cc(C(=O)NCC34CC5CC(CC(C5)C3)C4)[nH]c2c1`, for which the MIC is > 32 µg/mL.

Take `O=C(NC1CCCCCCC1)c1cc2ccccc2[nH]1`: it took 32 µg/mL (≈ 118 µM) to inhibit growth (MIC).

`Cc1cc(C)c2cc(C(=O)N[C@H]3CC[C@H](C)CC3)[nH]c2c1`: the minimum inhibitory concentration (MIC) was ≤ 0.06 µg/mL.

In the case of `CCC12CC3CC(C1)CC(NC(=O)c1cc4c(C)cc(C)cc4[nH]1)(C3)C2`, the minimum inhibitory concentration (MIC) was > 32 µg/mL.

The subject of another assay is Mycobacteroides abscessus. Briefly: Antimycobacterial activity against Mycobacterium abscessus ATCC 19977 after 8 days by resazurin microtiter based colorimetric assay. The assay is classed as functional. Conditions: ATCC 19977, 192 h. In outline: as §1
In the case of `O=C(NCC12CC3CC(CC(C3)C1)C2)c1cc2ccccc2[nH]1`, the lowest concentration to inhibit growth (MIC) was 2 µg/mL (≈ 6.48 µM).

As to `Cc1cc(C)c2cc(C(=O)NCC34CC5CC(CC(C5)C3)C4)[nH]c2c1`, the MIC is > 32 µg/mL.

On to `O=C(NC1CCCCCCC1)c1cc2ccccc2[nH]1`, for which the MIC is > 32 µg/mL.

As for `Cc1cc(C)c2cc(C(=O)N[C@H]3CC[C@H](C)CC3)[nH]c2c1`, the MIC is ≤ 0.06 µg/mL.

Regarding `CCC12CC3CC(C1)CC(NC(=O)c1cc4c(C)cc(C)cc4[nH]1)(C3)C2`, the MIC is > 32 µg/mL.

System in the next assay: not listed separately
Briefly: Antimycobacterial activity against Mycobacterium massiliense isolate CIP108297 after 8 days by resazurin microtiter based colorimetric assay. The assay is classed as functional, Mycobacterium abscessus subsp. massiliense. The conditions noted are these: Mycobacteroides abscessus, isolate CIP108297, 192 h. In outline: as §1
The molecule `O=C(NCC12CC3CC(CC(C3)C1)C2)c1cc2ccccc2[nH]1` came in with a minimal inhibitory concentration (MIC) of 2 µg/mL (≈ 6.48 µM).

For the molecule `Cc1cc(C)c2cc(C(=O)NCC34CC5CC(CC(C5)C3)C4)[nH]c2c1`, the MIC was > 32 µg/mL.

Consider `O=C(NC1CCCCCCC1)c1cc2ccccc2[nH]1`, for which the minimum inhibitory concentration (MIC) is > 32 µg/mL.

Consider `Cc1cc(C)c2cc(C(=O)N[C@H]3CC[C@H](C)CC3)[nH]c2c1`, for which the minimal inhibitory concentration (MIC) is ≤ 0.06 µg/mL.

Take `CCC12CC3CC(C1)CC(NC(=O)c1cc4c(C)cc(C)cc4[nH]1)(C3)C2`: the MIC was > 32 µg/mL.

Another assay deals with Mycobacteroides chelonae. Kind of assay: Antimycobacterial activity against Mycobacterium chelonae ATCC 35752 after 8 days by resazurin microtiter based colorimetric assay. The conditions noted are these: ATCC 35752, 192 h. The assay is classed as functional. In outline: as §1
Consider `O=C(NCC12CC3CC(CC(C3)C1)C2)c1cc2ccccc2[nH]1`, for which inhibition of growth (MIC) required 1 µg/mL (≈ 3.24 µM).

With `Cc1cc(C)c2cc(C(=O)NCC34CC5CC(CC(C5)C3)C4)[nH]c2c1`, the minimal inhibitory concentration (MIC) is > 32 µg/mL.

With `O=C(NC1CCCCCCC1)c1cc2ccccc2[nH]1`, the MIC is > 32 µg/mL.

As to `Cc1cc(C)c2cc(C(=O)N[C@H]3CC[C@H](C)CC3)[nH]c2c1`, the minimum inhibitory concentration (MIC) is ≤ 0.06 µg/mL.

Regarding `CCC12CC3CC(C1)CC(NC(=O)c1cc4c(C)cc(C)cc4[nH]1)(C3)C2`, the minimal inhibitory concentration (MIC) is > 32 µg/mL.

System in the next assay: not listed separately
Kind of assay: Antimycobacterial activity against Mycobacterium massiliense isolate CRM0019 after 8 days by resazurin microtiter based colorimetric assay. The assay is classed as functional, Mycobacterium abscessus subsp. massiliense. Conditions: Mycobacteroides abscessus, isolate CRM0019, 192 h. In outline: as §1
Regarding `O=C(NCC12CC3CC(CC(C3)C1)C2)c1cc2ccccc2[nH]1`, the MIC was > 32 µg/mL.

As for `Cc1cc(C)c2cc(C(=O)NCC34CC5CC(CC(C5)C3)C4)[nH]c2c1`, the minimal inhibitory concentration (MIC) is > 32 µg/mL.

As for `O=C(NC1CCCCCCC1)c1cc2ccccc2[nH]1`, the lowest concentration to inhibit growth (MIC) was 32 µg/mL (≈ 118 µM).

On to `Cc1cc(C)c2cc(C(=O)N[C@H]3CC[C@H](C)CC3)[nH]c2c1`, for which the MIC was ≤ 0.06 µg/mL.

Regarding `CCC12CC3CC(C1)CC(NC(=O)c1cc4c(C)cc(C)cc4[nH]1)(C3)C2`, the MIC is > 32 µg/mL.

In the next assay the test system is Mycolicibacterium smegmatis. Kind of assay: Antimycobacterial activity against Mycobacterium smegmatis isolate MC2 155 after 8 days by resazurin microtiter based colorimetric assay. The assay is classed as functional. The conditions noted are these: str. MC2 155, 192 h.
For `O=C(NCC12CC3CC(CC(C3)C1)C2)c1cc2ccccc2[nH]1`, the MIC was > 20 µg/mL.

With `Cc1cc(C)c2cc(C(=O)NCC34CC5CC(CC(C5)C3)C4)[nH]c2c1`, the minimum inhibitory concentration (MIC) is > 20 µg/mL.

`O=C(NC1CCCCCCC1)c1cc2ccccc2[nH]1` registered a minimum inhibitory concentration (MIC) of 25 µg/mL (≈ 92.5 µM).

Regarding `Cc1cc(C)c2cc(C(=O)N[C@H]3CC[C@H](C)CC3)[nH]c2c1`, the MIC was > 20 µg/mL.

Consider `CCC12CC3CC(C1)CC(NC(=O)c1cc4c(C)cc(C)cc4[nH]1)(C3)C2`, for which the MIC was > 20 µg/mL.

In the next assay the test system is Mycobacterium avium. Briefly: Antimycobacterial activity against Mycobacterium avium isolate 104 after 8 days by resazurin microtiter based colorimetric assay. The assay is classed as functional. Conditions: isolate 104, 192 h. In outline: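 M. avium 104 MICs were read by resazurin microtiter colorimetric assay in 96-well plates, with growth scored visually, in Mueller Hinton II medium.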
Turning to `O=C(NCC12CC3CC(CC(C3)C1)C2)c1cc2ccccc2[nH]1`, the MIC is > 32 µg/mL.

`Cc1cc(C)c2cc(C(=O)NCC34CC5CC(CC(C5)C3)C4)[nH]c2c1`: the minimal inhibitory concentration (MIC) was > 32 µg/mL.

`O=C(NC1CCCCCCC1)c1cc2ccccc2[nH]1`: the MIC was > 32 µg/mL.

`Cc1cc(C)c2cc(C(=O)N[C@H]3CC[C@H](C)CC3)[nH]c2c1`: the MIC is > 32 µg/mL.

Take `CCC12CC3CC(C1)CC(NC(=O)c1cc4c(C)cc(C)cc4[nH]1)(C3)C2`: the MIC is > 32 µg/mL.

In a further assay the test system is Mycobacteroides abscessus. Kind of assay: Antimycobacterial activity against Mycobacterium abscessus isolate DCI 21 after 8 days by resazurin microtiter based colorimetric assay. The assay is classed as functional. Conditions: isolate DCI 21, 192 h. In outline: as §1
As to `O=C(NCC12CC3CC(CC(C3)C1)C2)c1cc2ccccc2[nH]1`, the minimal inhibitory concentration (MIC) was 2 µg/mL (≈ 6.48 µM).

Take `Cc1cc(C)c2cc(C(=O)NCC34CC5CC(CC(C5)C3)C4)[nH]c2c1`: the MIC was > 32 µg/mL.

For `O=C(NC1CCCCCCC1)c1cc2ccccc2[nH]1`, the MIC was > 32 µg/mL.

Turning to `Cc1cc(C)c2cc(C(=O)N[C@H]3CC[C@H](C)CC3)[nH]c2c1`, the minimum inhibitory concentration (MIC) is ≤ 0.06 µg/mL.

For `CCC12CC3CC(C1)CC(NC(=O)c1cc4c(C)cc(C)cc4[nH]1)(C3)C2`, the MIC is > 32 µg/mL.

A further assay concerns Mycobacterium xenopi. Briefly: Antimycobacterial activity against wild type Mycobacterium xenopi isolate 4042 after 8 days by resazurin microtiter based colorimetric assay. The assay is classed as functional. Conditions: isolate 4042, 192 h. In outline: as §1
Consider `O=C(NCC12CC3CC(CC(C3)C1)C2)c1cc2ccccc2[nH]1`, for which the MIC came to 4 µg/mL (≈ 13 µM).

For the molecule `Cc1cc(C)c2cc(C(=O)NCC34CC5CC(CC(C5)C3)C4)[nH]c2c1`, 1 µg/mL (≈ 2.97 µM) was the least that counted as inhibitory (MIC).

Take `O=C(NC1CCCCCCC1)c1cc2ccccc2[nH]1`: the minimal inhibitory concentration (MIC) stood at 2 µg/mL (≈ 7.4 µM).

In turn, `Cc1cc(C)c2cc(C(=O)N[C@H]3CC[C@H](C)CC3)[nH]c2c1` returned an MIC of 0.25 to 1 µg/mL (≈ 0.879 to 3.52 µM).

With `CCC12CC3CC(C1)CC(NC(=O)c1cc4c(C)cc(C)cc4[nH]1)(C3)C2`, the MIC was > 32 µg/mL.
